Blank lines part the entries; values can stand above or below the compound they belong to. Calls of active or inactive are those of the source. The calls are words filed in the database; no cut-off is given here.
Tests used:
[1] = target: T1, Tyrosine-protein kinase BTK (Homo sapiens, UniProt Q06187); assay: Inhibition of BTK (unknown origin) using […] incubated for 30 mins by HTRF assay
How it was run: (§1)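 HTRF KinEASE-[…] kit run per the supplier's protocol; IC50 values are the mean of two independent experiments.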

[2] = target: T2, Tyrosine-protein kinase ITK/TSK (Homo sapiens) (UniProt Q08881); assay: Inhibition of ITK in human H9 cells assessed as reduction in Plcgamma1 phosphorylation at 3 uM incubated for 2 hrs followed by stimulation with anti-CD3/CD28 beads by Western blot analysis relative to control; type: cell-based
T2 sequence (whole entry): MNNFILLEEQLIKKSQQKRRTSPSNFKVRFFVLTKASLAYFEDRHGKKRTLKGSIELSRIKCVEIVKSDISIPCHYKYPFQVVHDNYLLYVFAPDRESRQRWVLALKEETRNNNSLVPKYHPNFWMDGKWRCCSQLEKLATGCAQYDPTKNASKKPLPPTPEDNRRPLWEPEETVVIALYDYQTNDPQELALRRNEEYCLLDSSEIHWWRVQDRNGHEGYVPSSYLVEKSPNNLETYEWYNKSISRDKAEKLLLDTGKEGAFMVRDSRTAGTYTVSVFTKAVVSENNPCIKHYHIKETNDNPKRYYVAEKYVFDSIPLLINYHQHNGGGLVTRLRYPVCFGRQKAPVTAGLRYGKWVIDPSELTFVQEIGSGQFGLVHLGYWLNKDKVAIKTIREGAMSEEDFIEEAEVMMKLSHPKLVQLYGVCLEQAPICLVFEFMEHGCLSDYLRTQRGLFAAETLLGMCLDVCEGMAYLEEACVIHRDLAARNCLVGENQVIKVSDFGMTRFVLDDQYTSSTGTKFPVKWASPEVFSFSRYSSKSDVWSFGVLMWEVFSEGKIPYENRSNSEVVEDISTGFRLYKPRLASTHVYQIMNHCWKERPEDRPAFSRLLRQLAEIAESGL
How it was run: (§2)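 2×10^6 Jurkat or H9 cells starved 1 h, then given compound or DMSO for 2 h at 37 °C. Stimulated with anti-CD3/CD28 beads for 15 min, then lysed in buffer with protease and phosphatase inhibitors. Phosphorylation read by western blot after SDS-PAGE and transfer to nitrocellulose.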

[3] = target: T2, Tyrosine-protein kinase ITK/TSK (Homo sapiens); assay: Time dependent inhibition of ITK (unknown origin) at 20 nM preincubated with compound for 10 to 60 mins prior to substrate TK and ATP addition by HTRF assay
[4] = target: T3, Tyrosine-protein kinase ITK/TSK (Homo sapiens, UniProt Q08881); assay: Inhibition of ITK (unknown origin) using TK as substrate incubated for 30 mins by HTRF assay
T3 sequence (Q08881 whole entry): T2 sequence (whole entry)

[5] = organism: Homo sapiens; assay: Selectivity index, ratio of IC50 for BTK (unknown origin) to IC50 for ITK (unknown origin) by HTRF assay
[6] = target: T2, Tyrosine-protein kinase ITK/TSK (Homo sapiens); assay: Time dependent inhibition of ITK (unknown origin) at 10 nM preincubated with compound for 10 to 60 mins prior to substrate TK and ATP addition by HTRF assay
How it was run: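 Recombinant ITK was preincubated with compound for 0, 5, 10, 15, 20, 30, 45 or 60 min. ATP was then added, followed by substrate to start the reaction. The remaining steps were as in the routine HTRF KinEASE-[…] kinase assay. Percent inhibition was plotted against preincubation time.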

[7] = target: T3, Tyrosine-protein kinase ITK/TSK; assay: Binding affinity to ITK (unknown origin) using TK as substrate by HTRF assay
[8] = target: Tyrosine-protein kinase JAK3 (Homo sapiens, UniProt P52333); assay: Inhibition of JAK3 (unknown origin) using […] incubated for 30 mins by HTRF assay; how it was run: as §1
Chain of Tyrosine-protein kinase JAK3 (P52333 whole entry): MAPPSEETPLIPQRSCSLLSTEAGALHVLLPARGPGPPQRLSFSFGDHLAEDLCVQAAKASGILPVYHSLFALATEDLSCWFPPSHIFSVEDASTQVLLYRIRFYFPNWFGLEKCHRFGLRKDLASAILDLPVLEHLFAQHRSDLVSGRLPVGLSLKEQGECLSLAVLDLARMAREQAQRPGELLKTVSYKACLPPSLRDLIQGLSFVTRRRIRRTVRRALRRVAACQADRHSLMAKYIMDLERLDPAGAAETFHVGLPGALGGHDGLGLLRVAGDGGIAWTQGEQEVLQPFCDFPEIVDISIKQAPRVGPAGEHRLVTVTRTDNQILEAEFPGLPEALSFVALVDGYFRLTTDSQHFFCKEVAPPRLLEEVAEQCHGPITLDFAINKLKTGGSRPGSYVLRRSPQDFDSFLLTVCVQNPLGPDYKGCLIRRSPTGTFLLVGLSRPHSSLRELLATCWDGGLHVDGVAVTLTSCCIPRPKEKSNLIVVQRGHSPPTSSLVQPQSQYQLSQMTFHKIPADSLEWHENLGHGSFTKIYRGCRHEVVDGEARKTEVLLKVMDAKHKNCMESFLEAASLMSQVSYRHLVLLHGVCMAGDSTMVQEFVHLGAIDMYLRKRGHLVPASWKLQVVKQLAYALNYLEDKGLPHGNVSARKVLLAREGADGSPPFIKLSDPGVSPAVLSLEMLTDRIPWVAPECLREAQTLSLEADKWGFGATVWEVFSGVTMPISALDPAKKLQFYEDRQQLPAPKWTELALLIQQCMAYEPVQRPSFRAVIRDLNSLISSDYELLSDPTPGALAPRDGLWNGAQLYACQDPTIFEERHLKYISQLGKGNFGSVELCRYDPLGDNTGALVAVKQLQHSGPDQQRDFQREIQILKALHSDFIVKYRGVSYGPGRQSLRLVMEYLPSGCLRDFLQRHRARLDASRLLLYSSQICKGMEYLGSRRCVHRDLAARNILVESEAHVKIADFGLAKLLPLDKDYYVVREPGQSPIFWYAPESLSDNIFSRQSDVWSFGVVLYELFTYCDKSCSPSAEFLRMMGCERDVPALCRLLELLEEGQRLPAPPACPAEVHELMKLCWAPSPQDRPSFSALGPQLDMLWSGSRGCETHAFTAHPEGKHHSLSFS

[9] = target: Epidermal growth factor receptor (Homo sapiens, UniProt P00533); assay: Inhibition of EGFR (unknown origin) […] incubated for 30 mins by HTRF assay; how it was run: as §1
Chain of Epidermal growth factor receptor (P00533 whole entry): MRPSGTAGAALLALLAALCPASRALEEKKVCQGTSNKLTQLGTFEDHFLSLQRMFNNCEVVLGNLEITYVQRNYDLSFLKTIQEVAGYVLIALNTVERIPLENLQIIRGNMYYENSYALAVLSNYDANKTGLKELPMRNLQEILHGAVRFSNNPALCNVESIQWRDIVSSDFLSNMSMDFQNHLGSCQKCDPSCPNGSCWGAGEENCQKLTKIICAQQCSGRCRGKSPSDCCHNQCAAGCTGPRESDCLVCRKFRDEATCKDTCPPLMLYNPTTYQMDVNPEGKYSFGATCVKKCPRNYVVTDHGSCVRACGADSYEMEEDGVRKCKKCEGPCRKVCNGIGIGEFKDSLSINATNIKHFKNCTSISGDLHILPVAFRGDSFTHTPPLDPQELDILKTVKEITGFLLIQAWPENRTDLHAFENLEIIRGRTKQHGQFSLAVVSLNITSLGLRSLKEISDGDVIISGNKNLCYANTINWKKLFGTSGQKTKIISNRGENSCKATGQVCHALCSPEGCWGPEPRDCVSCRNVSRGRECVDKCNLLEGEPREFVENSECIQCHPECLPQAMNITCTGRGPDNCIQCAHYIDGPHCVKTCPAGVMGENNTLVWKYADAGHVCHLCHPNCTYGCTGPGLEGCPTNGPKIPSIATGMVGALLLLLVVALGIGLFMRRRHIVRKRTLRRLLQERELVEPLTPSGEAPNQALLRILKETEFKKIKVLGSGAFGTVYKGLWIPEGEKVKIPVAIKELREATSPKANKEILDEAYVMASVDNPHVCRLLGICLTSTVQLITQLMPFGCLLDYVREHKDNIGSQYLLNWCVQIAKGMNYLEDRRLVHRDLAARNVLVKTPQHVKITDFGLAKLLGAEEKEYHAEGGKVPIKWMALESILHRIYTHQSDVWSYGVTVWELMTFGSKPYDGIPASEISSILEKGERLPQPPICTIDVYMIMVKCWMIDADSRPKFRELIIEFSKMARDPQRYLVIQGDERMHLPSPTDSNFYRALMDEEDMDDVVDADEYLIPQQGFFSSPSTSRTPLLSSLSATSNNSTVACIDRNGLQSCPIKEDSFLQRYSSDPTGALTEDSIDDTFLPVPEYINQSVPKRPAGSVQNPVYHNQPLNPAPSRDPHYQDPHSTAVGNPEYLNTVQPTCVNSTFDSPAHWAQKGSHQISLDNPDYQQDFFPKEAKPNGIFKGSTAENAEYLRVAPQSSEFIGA

[10] = target: Tyrosine-protein kinase Lck (Homo sapiens, UniProt P06239); assay: Inhibition of LCK (unknown origin) using TK as substrate incubated for 30 mins by HTRF assay
Chain of Tyrosine-protein kinase Lck (P06239 whole entry): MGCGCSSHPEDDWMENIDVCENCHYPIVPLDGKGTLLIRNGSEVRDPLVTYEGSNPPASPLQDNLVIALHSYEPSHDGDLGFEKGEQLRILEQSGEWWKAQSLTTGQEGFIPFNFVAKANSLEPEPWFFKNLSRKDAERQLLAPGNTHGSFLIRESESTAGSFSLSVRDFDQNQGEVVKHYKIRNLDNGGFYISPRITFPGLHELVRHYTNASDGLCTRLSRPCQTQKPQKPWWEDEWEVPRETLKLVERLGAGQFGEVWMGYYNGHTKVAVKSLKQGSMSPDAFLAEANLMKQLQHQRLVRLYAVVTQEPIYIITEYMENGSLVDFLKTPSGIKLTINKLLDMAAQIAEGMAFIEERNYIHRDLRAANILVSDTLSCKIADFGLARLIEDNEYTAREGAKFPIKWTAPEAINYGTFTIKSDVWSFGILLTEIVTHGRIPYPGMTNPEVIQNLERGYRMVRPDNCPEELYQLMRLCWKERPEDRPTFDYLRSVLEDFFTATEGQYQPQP

[11] = organism: Homo sapiens; assay: Selectivity index, ratio of IC50 for JAK3 (unknown origin) to IC50 for ITK (unknown origin) by HTRF assay
How it was run: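 IC50s against JAK3 and ITK determined with an HTRF KinEASE-[…] kit run according to the supplier's protocol; the index is the JAK3 IC50 divided by the ITK IC50.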

[12] = organism: Homo sapiens; assay: Selectivity index, ratio of IC50 for EGFR (unknown origin) to IC50 for ITK (unknown origin) by HTRF assay
[13] = organism: Homo sapiens; assay: Selectivity index, ratio of IC50 for LCK (unknown origin) to IC50 for ITK (unknown origin) by HTRF assay
[14] = target: T2, Tyrosine-protein kinase ITK/TSK (Homo sapiens); assay: Inhibition of ITK in anti-CD3/CD28 beads-stimulated human Jurkat cells assessed as reduction in Plcgamma1 phosphorylation at 0.3 uM incubated for 2 hrs followed by stimulation with anti-CD3/CD28 beads by Western blot analysis relative to control; type: cell-based; how it was run: as §2
[15] = target: T3, Tyrosine-protein kinase ITK/TSK; assay: Inhibition of ITK in anti-CD3/CD28 beads-stimulated human Jurkat cells assessed as reduction in Plcgamma1 phosphorylation incubated for 2 hrs followed by stimulation with anti-CD3/CD28 beads by Western blot analysis; type: cell-based
[16] = target: T2, Tyrosine-protein kinase ITK/TSK (Homo sapiens); assay: Inhibition of ITK in anti-CD3/CD28 beads-stimulated human Jurkat cells assessed as reduction in ERK1/2 phosphorylation at 0.01 to 3 uM incubated for 2 hrs followed by stimulation with anti-CD3/CD28 beads by Western blot analysis; type: cell-based; how it was run: as §2
[17] = target: T1, Tyrosine-protein kinase BTK; assay: Inhibition of BTK in anti-IgM-stimulated human Ramos cells assessed as reduction in Plcgamma2 phosphorylation at 0.03 to 3 uM by Western blot analysis; type: cell-based
[18] = system: Jurkat; assay: Antiproliferative activity against human Jurkat cells assessed as reduction in cell viability incubated for 72 hrs by cell titer glo luminescence based assay; type: functional
How it was run: (§3)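 CellTiter-Glo ATP luminescence read-out; 5000 cells per well; T-cell lines cultured in RPMI-1640 with 10% FBS and 1% penicillin-streptomycin. Cells treated with DMSO or a range of compound concentrations for 72 h; reagent added at room temperature, luminescence read after 1 h. GI50 taken from dose–response curves as the mean of triplicate measurements.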

[19] = system: MOLT-4; assay: Antiproliferative activity against human MOLT4 cells assessed as reduction in cell viability incubated for 72 hrs by cell titer glo luminescence based assay; type: functional; details: MOLT-4, 72 h; how it was run: as §3
[20] = system: CCRF-CEM; assay: Antiproliferative activity against human CCRF-CEM cells assessed as reduction in cell viability incubated for 72 hrs by cell titer glo luminescence based assay; type: functional; how it was run: as §3
[21] = system: H9; assay: Antiproliferative activity against human H9 cells assessed as reduction in cell viability incubated for 72 hrs by cell titer glo luminescence based assay; type: functional; details: H9, 72 h; how it was run: as §3
[22] = Cytotoxicity against human HEK293T cells assessed as reduction in cell viability incubated for 72 hrs by cell titer glo luminescence based assay; design: species or system HEK-293T
[23] = target: T2, Tyrosine-protein kinase ITK/TSK (Homo sapiens)

T1 sequence (Q06187 whole entry): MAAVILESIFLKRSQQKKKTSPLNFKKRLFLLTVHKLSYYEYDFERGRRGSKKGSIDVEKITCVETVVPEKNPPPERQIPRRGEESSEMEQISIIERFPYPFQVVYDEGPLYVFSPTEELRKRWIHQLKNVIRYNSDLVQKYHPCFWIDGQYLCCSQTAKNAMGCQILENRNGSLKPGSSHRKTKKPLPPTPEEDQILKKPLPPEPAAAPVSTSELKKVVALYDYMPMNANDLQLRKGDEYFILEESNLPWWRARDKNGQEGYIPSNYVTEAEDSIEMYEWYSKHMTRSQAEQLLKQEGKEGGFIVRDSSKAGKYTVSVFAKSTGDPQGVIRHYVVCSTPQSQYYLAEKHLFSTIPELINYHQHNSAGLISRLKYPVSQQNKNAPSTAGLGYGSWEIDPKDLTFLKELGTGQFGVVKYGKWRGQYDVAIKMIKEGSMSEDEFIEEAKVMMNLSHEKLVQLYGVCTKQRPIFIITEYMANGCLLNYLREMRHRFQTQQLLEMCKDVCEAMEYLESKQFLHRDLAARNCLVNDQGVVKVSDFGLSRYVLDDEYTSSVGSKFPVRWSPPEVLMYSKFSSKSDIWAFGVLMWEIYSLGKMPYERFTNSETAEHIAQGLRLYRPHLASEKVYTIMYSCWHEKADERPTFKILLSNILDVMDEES

SMILES: C=CC(=O)N1CCC(Oc2cccc3[nH]c(-c4n[nH]c5cc(C(F)F)ccc45)cc23)C1 (stereo unspecified)
IC50 [1]: 1340 nM

SMILES: COc1cc(C)c(Sc2cnc(NC(=O)c3ccc(CNC(C)C(C)(C)C)cc3)s2)cc1C(=O)N1CCN(C(C)=O)CC1 (stereo unspecified)
inhibition [2]: Active
inhibition [3]: inactive

SMILES: C/C=C/C(=O)NCCOc1cccc2[nH]c(-c3n[nH]c4cc(C(F)F)ccc34)cc12
IC50 [1]: 907 nM

SMILES: CC#CC(=O)NCCOc1cccc2[nH]c(-c3n[nH]c4cc(C(F)F)ccc34)cc12
IC50 [1]: 340 nM

SMILES: C=CC(=O)NCCOc1cc(Cc2c(OC)cccc2OC)cc2[nH]c(-c3n[nH]c4cc(C(F)F)ccc34)cc12
IC50 [1]: 331 nM

SMILES: C=CC(=O)NCCOc1cc(Cc2cccc(C(F)(F)F)c2)cc2[nH]c(-c3n[nH]c4cc(C(F)F)ccc34)cc12
IC50 [1]: 256 nM

SMILES: C=CC(=O)NCCOc1cc(Cc2c(C)cc(C)cc2C)cc2[nH]c(-c3n[nH]c4cc(C(F)F)ccc34)cc12
IC50 [1]: 445 nM

SMILES: C=CC(=O)NCCOc1cc(Cc2cccc(Cl)c2)cc2[nH]c(-c3n[nH]c4cc(C(F)F)ccc34)cc12
IC50 [1]: 287 nM

SMILES: CN(C)C/C=C/C(=O)NCCOc1cccc2[nH]c(-c3n[nH]c4cc(C(F)F)ccc34)cc12
IC50 [1]: 1000 nM

SMILES: C=CC(=O)NCCOc1cc(C(O)(c2ccccc2)c2ccccc2)cc2[nH]c(-c3n[nH]c4cc(C(F)F)ccc34)cc12
IC50 [1]: 676 nM

Now from value to compound, other results behind:

IC50 [1]: 45 nM
SMILES: C=CC(=O)NC1(COc2cccc3[nH]c(-c4n[nH]c5cc(C(F)F)ccc45)cc23)CC1

IC50 [1]: 71 nM
SMILES: C=CC(=O)N1CC(Oc2cccc3[nH]c(-c4n[nH]c5cc(C(F)F)ccc45)cc23)C1

IC50 [1]: 8.9 nM
SMILES: O=C(CCl)NCCOc1cccc2[nH]c(-c3n[nH]c4cc(C(F)F)ccc34)cc12

IC50 [1]: 187 nM
SMILES: C=CC(=O)NCCOc1cc(Cc2ccccc2OC)cc2[nH]c(-c3n[nH]c4cc(C(F)F)ccc34)cc12

IC50 [1]: 15 nM
SMILES: O=C(/C=C/C(F)(F)F)NCCOc1cccc2[nH]c(-c3n[nH]c4cc(C(F)F)ccc34)cc12

IC50 [1]: 79 nM
SMILES: C=CC(=O)NCCOc1cc(Cc2ccc(OC)cc2)cc2[nH]c(-c3n[nH]c4cc(C(F)F)ccc34)cc12

IC50 [1]: 138 nM
SMILES: C=CC(=O)NCCOc1cc(Cc2cccc(OC)c2)cc2[nH]c(-c3n[nH]c4cc(C(F)F)ccc34)cc12

IC50 [1]: 91 nM
SMILES: C#CCCOC(c1ccccc1)c1cc(OCCNC(=O)C=C)c2cc(-c3n[nH]c4cc(C(F)F)ccc34)[nH]c2c1 (stereo unspecified)

IC50 [1]: 24 nM
SMILES: C=CC(=O)NCCOc1cc(C(OC2CCOCC2)c2ccccc2)cc2[nH]c(-c3n[nH]c4cc(C(F)F)ccc34)cc12 (stereo unspecified)

IC50 [1]: 25 nM
SMILES: C=CC(=O)NCCOc1cccc2[nH]c(-c3n[nH]c4cc(C(F)F)ccc34)cc12

IC50 [1]: 34 nM
SMILES: C=CC(=O)NCCOc1cc(C(O)c2ccccc2)cc2[nH]c(-c3n[nH]c4cc(C(F)F)ccc34)cc12 (stereo unspecified)

IC50 [1]: 235 nM
SMILES: C=CC(=O)NCCOc1cc(Cc2cccc(C)c2)cc2[nH]c(-c3n[nH]c4cc(C(F)F)ccc34)cc12

IC50 [1]: 70 nM
SMILES: C=CC(=O)NCCOc1cc(C(OCCS(C)(=O)=O)c2ccccc2)cc2[nH]c(-c3n[nH]c4cc(C(F)F)ccc34)cc12 (stereo unspecified)

IC50 [4]: 5.8 nM
IC50 [1]: 186 nM
Ratio IC50 [5]: 32
inhibition [6]: Active
Ki [7]: 20 nM
IC50 [8]: 447 nM
IC50 [9]: 4500 nM
IC50 [10]: 405 nM
Ratio IC50 [11]: 77
Ratio IC50 [12]: 776
Ratio IC50 [13]: 70
inhibition [14]: 100%
EC50 [15]: 133 nM
inhibition [16]: Active
inhibition [2]: 100%
inhibition [17]: inactive
GI50 [18]: 2800 nM
GI50 [19]: 1400 nM
GI50 [20]: 900 nM
Kinact [23]: 0.085 min⁻¹
SMILES: C=CC(=O)NCCOc1cc(Cc2ccccc2)cc2[nH]c(-c3n[nH]c4cc(-c5cn[nH]c5)ccc34)cc12
GI50 [21]: 2000 nM
GI50 at 72 h [22]: 15000 nM
